Experimental findings from ChEMBL document CHEMBL1152541, “Staurosporine tethered peptide ligands that target cAMP-dependent protein kinase (PKA): optimization and selectivity profiling” (Bioorg Med Chem, 2009) are described below.

Molecules are shown by their SMILES. *1 amine or outer side, *2 acyl side, *3 side chain or, on linkers, in order; H or OH if unused. Where a SMILES comes first, the peptide text is derived from it. Bridges are numbered along the chain shown (N, C = ends). [ ]: non-standard residue; d: D form. The star is where a group is joined. Staurosporine = CO[C@@H]1[C@H](N(C)*)C[C@H]2O[C@]1(C)n1c3ccccc3c3c4c(c5c6ccccc6n2c5c31)C(=O)NC4; Suc = O=C(CCC(=O)[*:2])[*:1]; Dap = NC[C@H](N)C(=O)O; βAla = NCCC(=O)O

Test [1] addresses T1, Protein kinase C epsilon type (Homo sapiens) (UniProt Q02156).
T1 sequence (whole entry): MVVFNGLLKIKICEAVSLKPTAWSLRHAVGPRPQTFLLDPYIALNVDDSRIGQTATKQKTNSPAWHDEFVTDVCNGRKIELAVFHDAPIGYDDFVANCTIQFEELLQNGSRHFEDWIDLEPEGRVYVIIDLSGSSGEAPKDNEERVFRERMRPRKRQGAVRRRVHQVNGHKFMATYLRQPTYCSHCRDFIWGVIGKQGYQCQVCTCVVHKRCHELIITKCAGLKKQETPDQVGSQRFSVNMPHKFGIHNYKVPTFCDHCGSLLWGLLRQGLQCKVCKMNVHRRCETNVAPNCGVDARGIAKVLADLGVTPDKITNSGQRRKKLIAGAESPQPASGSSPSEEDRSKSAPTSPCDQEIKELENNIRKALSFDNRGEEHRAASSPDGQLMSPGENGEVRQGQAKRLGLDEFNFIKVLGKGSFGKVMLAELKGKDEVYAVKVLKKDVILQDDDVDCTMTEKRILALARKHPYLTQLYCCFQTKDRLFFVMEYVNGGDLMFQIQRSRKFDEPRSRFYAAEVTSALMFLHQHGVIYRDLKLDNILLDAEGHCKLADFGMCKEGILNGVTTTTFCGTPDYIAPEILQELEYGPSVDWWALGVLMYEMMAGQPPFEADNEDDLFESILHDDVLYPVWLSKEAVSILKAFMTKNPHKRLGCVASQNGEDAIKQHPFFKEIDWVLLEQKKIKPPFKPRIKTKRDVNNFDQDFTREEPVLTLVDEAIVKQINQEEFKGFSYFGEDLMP
As to the kind of experiment: Binding affinity to human PRKCepsilon at 500 nM by cell-based competition binding assay relative to control in presence of DTT.

Test [2] has as its target T2, Bone morphogenetic protein receptor type-2 (Homo sapiens) (UniProt Q13873).
T2 sequence (whole entry): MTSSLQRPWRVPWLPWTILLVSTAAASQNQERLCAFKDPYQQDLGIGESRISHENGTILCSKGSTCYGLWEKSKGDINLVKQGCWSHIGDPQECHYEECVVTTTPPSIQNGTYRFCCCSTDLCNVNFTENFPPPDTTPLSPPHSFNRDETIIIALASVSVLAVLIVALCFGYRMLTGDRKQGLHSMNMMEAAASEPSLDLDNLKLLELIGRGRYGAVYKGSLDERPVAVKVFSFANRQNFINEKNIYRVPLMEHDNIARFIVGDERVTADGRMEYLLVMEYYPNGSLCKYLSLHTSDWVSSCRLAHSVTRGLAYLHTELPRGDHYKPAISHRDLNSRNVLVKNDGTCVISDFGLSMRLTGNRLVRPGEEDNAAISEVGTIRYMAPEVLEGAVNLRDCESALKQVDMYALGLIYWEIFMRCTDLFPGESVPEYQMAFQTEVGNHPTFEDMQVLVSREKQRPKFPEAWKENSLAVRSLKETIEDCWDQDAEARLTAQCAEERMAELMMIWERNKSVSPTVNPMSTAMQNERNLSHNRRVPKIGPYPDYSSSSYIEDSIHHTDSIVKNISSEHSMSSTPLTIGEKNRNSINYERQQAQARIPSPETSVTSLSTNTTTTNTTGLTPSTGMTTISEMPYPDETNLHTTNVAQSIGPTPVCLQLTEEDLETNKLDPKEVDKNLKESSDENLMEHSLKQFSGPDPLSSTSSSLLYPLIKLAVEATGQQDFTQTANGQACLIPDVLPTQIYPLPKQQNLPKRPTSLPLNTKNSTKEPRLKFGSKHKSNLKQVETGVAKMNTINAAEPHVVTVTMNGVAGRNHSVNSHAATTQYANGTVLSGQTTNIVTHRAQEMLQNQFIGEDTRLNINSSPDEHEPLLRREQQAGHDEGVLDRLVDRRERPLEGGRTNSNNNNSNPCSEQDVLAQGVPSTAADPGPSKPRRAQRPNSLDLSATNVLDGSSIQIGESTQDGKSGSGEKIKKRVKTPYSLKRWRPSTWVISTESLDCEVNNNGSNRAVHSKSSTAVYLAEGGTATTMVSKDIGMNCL
In words: Binding affinity to human BMPR2 at 500 nM by cell-based competition binding assay relative to control in presence of DTT. The method, boiled down: (§1)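 Kinase binding profiling ran on a commercial (Ambit) competitive binding screen against a panel of 90 kinases. The screen used reducing conditions with 7.5 mM DTT. To withstand the DTT, the bivalent ligand was tested as its amide isostere, with the disulfide replaced. A staurosporine derivative carrying a 3 β-alanine linker was run as the reference compound.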

For test [3], the target named is T3, Serine/threonine-protein kinase DCLK1 (Homo sapiens) (UniProt O15075).
T3 sequence (whole entry): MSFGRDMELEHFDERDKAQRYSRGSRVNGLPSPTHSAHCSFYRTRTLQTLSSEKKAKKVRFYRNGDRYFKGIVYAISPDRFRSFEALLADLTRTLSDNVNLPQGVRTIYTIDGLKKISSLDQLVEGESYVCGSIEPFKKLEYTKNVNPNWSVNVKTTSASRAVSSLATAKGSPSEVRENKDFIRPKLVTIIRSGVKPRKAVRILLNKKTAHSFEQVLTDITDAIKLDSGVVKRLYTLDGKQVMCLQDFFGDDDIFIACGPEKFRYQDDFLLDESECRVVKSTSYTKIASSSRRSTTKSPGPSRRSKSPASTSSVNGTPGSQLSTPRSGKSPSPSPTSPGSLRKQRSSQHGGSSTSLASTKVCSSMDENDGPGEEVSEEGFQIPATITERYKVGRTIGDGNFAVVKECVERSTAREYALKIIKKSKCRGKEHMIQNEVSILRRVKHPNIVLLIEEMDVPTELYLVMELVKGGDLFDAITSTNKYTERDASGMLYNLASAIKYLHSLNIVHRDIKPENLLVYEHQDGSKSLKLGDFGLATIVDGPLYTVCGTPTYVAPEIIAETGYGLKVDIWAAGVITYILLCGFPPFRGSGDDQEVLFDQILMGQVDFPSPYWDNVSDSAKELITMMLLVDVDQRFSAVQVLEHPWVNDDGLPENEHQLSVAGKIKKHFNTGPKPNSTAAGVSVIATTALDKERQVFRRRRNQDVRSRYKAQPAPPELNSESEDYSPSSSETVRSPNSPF
As to the kind of experiment: Binding affinity to human DCAMKL1 at 200 nM by cell-based competition binding assay relative to control in presence of DTT. In outline: (§2)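 Commercial (Ambit) competitive kinase-binding panel of 90 kinases measured the binding profile. Run under reducing conditions of 7.5 mM DTT. Binding is expressed relative to control.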

Test [4] concerns the target Dual specificity tyrosine-phosphorylation-regulated kinase 1B (Homo sapiens) (UniProt Q9Y463). As to the kind of experiment: Binding affinity to human DYRK1B at 200 nM by cell-based competition binding assay relative to control in presence of DTT. The method, boiled down: as §2
For test [5], the target named is Dual specificity mitogen-activated protein kinase kinase 2 (Homo sapiens) (UniProt P36507). As to the kind of experiment: Binding affinity to human MEK2 at 200 nM by cell-based competition binding assay relative to control in presence of DTT.
Dual specificity mitogen-activated protein kinase kinase 2 (Homo sapiens), sequence (P36507 whole entry): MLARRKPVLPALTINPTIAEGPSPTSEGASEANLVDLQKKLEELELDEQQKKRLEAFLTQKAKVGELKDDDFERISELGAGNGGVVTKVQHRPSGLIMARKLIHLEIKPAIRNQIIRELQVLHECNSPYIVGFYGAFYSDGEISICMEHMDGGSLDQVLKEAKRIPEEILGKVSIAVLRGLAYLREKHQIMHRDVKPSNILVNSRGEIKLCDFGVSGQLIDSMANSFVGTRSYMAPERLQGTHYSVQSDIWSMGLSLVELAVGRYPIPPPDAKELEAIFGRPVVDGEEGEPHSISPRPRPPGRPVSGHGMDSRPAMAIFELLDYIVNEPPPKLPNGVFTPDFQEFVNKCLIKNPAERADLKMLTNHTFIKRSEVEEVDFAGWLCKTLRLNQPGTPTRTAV
Test [6] deals with Tyrosine-protein kinase BTK (Homo sapiens) (UniProt Q06187). As to the kind of experiment: Binding affinity to human BTK at 50 nM by cell-based competition binding assay relative to control in presence of DTT. The method, boiled down: as §1
Tyrosine-protein kinase BTK (Homo sapiens), sequence (Q06187 whole entry): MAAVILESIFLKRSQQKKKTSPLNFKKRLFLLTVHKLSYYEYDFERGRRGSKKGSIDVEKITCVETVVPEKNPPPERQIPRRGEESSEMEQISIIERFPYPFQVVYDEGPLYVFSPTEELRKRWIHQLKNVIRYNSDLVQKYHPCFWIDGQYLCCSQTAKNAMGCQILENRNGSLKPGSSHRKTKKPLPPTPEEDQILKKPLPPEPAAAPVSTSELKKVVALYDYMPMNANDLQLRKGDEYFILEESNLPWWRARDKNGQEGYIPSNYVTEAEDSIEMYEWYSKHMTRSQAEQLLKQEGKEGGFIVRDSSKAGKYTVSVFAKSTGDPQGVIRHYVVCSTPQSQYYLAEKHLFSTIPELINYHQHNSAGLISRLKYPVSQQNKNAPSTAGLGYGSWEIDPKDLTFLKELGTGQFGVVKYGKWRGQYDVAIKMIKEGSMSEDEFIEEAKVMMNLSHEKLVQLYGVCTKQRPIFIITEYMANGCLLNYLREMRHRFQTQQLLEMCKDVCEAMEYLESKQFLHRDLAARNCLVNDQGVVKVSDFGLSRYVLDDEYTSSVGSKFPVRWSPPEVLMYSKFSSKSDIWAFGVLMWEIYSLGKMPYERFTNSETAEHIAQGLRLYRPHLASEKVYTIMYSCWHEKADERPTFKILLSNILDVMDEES

Dual specificity tyrosine-phosphorylation-regulated kinase 1B (Homo sapiens), sequence (Q9Y463 whole entry, looked up): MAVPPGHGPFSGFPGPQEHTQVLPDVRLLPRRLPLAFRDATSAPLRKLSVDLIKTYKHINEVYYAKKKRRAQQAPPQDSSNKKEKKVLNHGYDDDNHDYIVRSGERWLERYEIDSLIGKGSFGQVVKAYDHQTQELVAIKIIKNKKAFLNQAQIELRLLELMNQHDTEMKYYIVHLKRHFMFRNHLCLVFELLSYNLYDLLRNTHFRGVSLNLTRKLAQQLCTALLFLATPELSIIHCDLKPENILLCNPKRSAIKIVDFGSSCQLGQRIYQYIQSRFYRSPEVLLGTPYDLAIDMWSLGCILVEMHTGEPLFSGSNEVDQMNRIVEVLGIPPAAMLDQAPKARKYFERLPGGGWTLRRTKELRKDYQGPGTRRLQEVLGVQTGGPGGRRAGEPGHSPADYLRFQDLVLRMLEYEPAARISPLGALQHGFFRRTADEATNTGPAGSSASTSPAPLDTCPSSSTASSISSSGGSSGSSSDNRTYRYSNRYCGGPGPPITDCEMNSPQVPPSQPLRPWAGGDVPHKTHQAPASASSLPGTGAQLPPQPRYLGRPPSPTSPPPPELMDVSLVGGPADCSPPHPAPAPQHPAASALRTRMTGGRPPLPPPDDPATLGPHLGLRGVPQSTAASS

As for `CO[C@@H]1[C@H](N(C)C(=O)CCC(=O)NCCC(=O)NCCC(=O)NCCC(N)=O)C[C@H]2O[C@]1(C)n1c3ccccc3c3c4c(c5c6ccccc6n2c5c31)C(=O)NC4`, the Activity in test [1] was 0.6%; in test [2], 100%.
As to `CO[C@@H]1[C@H](N(C)C(=O)CCC(=O)NCCC(=O)NCCC(=O)NCCC(=O)NCCC(=O)NCCC(=O)NCCC(=O)NCCC(=O)N[C@H]2CSSC[C@@H](C(=O)NCC(N)=O)NC(=O)CNC(=O)[C@H](Cc3ccccc3)NC(=O)[C@H](C(C)C)NC(=O)[C@H](CCCNC(=N)N)NC(=O)[C@H](Cc3ccccc3)NC(=O)[C@H](C(C)C)NC2=O)C[C@H]2O[C@]1(C)n1c3ccccc3c3c4c(c5c6ccccc6n2c5c31)C(=O)NC4` ({Staurosporine-Suc-βAla-βAla-βAla-βAla-βAla-βAla-βAla}-CVFRVFGCG-NH2; disulfide 1-8), the Activity in test [3] was found to be 100%; in test [4], 14%; in test [5], 100%.
For the compound `CO[C@@H]1[C@H](N(C)C(=O)CCC(=O)NCCC(=O)NCCC(=O)NCCC(=O)NCCC(=O)NCCC(=O)NCCC(=O)NCCC(=O)N[C@H]2CNC(=O)C[C@@H](C(N)=O)NC(=O)CNC(=O)[C@H](Cc3ccccc3)NC(=O)[C@H](C(C)C)NC(=O)[C@H](CCCNC(=N)N)NC(=O)[C@H](Cc3ccccc3)NC(=O)[C@H](C(C)C)NC2=O)C[C@H]2O[C@]1(C)n1c3ccccc3c3c4c(c5c6ccccc6n2c5c31)C(=O)NC4` ({Staurosporine-Suc-βAla-βAla-βAla-βAla-βAla-βAla-βAla}-[Dap]VFRVFGD-NH2; lactam 1-8), the Activity in test [6] amounted to 98%.
